Screening results deposited in PubChem BioAssay by several laboratories.
MT1-MMP act inh: inhibitors of human MT1-MMP activation; HT1080 RFP-PRO-GFP cells, GFP/RFP ratio fluorescence, overnight; percent of plate control window, DMSO zero; GFP/RFP ratio change, % at 20 µM; 360,000 tested, 0.061% active; AID 651647;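 active means GFP/RFP ratio change of at least 30% with cell ATP level not reduced by more than half and red fluorescence within 50% of control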
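Material: RFP-PRO-GFP reporter HT1080 cells. Dosing: single-point 20 µM compound, 1% DMSO. Controls: DMSO and RFP-L50D-GFP cell wells. Timing: cells overnight before dosing, compound overnight, 37 °C, 5% CO2. Measure: GFP/RFP fluorescence ratio.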
MPTP inh: blocks calcium-induced mitochondrial swelling. isolated mouse mitochondria, Ca2+ swelling absorbance, 30 min. inhibition, % at 10 µM. 360,000 tested, 1.4% active. AID 602449;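 active means inhibition of 50% or more, scaled per plate between neutral and stimulator controls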;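 further: 0% = DMSO wells given calcium and 100% = 1 mM EGTA wells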
ADAM17 inh: inhibitors of human ADAM17. recombinant ADAM17, EDANS/DABCYL FRET peptide cleavage. inhibition, % at 6.95 µM. P78536. 370,000 tested, 0.83% active;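 active means inhibition above the mean of compounds lying between control limits plus 3 SD, set per campaign, cut at about 8.5% in these data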;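 further: 0% = DMSO-only wells as the low control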
ADAM10 inh: inhibits human ADAM10 | O14672 | 370,000 tested, 0.62% active | AID 720582 | inhibition, % at 7 µM | recombinant ADAM10, EDANS/DABCYL FRET peptide cleavage, 3 h;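 active means inhibition above a per-campaign cutoff equal to the mean of compounds falling between control-based bounds plus 3 SD, cut at about 20% in these data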;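 further: 0% = DMSO wells while the 100% control is not disclosed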
NR3A LBD binder: modulates the human NR3A ligand-binding domain | NR3A LBD differential scanning fluorimetry, Tm shift; 0% = protein alone, 100% = glycine-bound protein | Tm shift relative to glycine control, % at 25 µM | 340,000 tested, 2.5% active | AID 1259313;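 active means melting temperature shift of at least 10% of the positive control shift, at one fixed dose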
SKN-1 inh: C. elegans SKN-1 inhibition | C. elegans VP596 Pgst-4::GFP/RFP ratio, acrylamide-induced, 24 h | inhibition, % at 21.8 µM | 360,000 tested, 0.49% active | AID 624304;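 active means interference check ratio from 0.5 to 1.5 plus GFP to RFP signal ratio inhibition reaching or exceeding a fixed threshold, cut at about 30% in these data, passing the limit was not always enough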
MPTP counter: mitochondrial membrane potential, counter-screen | shares compounds with MPTP inh | isolated mitochondria, Rhodamine 123 fluorescence | inhibition, % at 10 µM | 5,000 tested, 78% active | AID 624504; in the data active means inhibition above about 22%;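 further: 0% = DMSO vehicle and 100% = positive control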
MPTP abs DR: dose response confirmation of mitochondrial permeability transition pore inhibitors | IC50, µM | isolated mitochondria swelling, absorbance | shares compounds with MPTP inh | AID 651561 | 780 tested, 58% active; in the data active means IC50 below about 20 µM
MPTP counter DR: active in counter-screen for permeability transition pore inhibitors | shares compounds with MPTP inh | isolated mitochondria counterscreen, fluorescence read-out | IC50, µM | 780 tested, 49% active | AID 651564; in the data active means IC50 below about 80 µM
* marks the source's active call; other numbers are inactive results; i = inactive; x = no result shown. In the library only some 4.7% were active in any assay of this set; here they are far more common.

SMILES	MT1-MMP act inh	MPTP inh	ADAM17 inh	ADAM10 inh	NR3A LBD binder	SKN-1 inh	MPTP counter	others
Cc1csc2ncnc(N3CCN(C(=O)Nc4ccc(OC(F)(F)F)cc4)CC3)c12	-6.0	89.9*	4.0	-6.5	3.7	2.9	89.3*
O=C(Nc1ccccc1)Nc1ccc(Cl)c([N+](=O)[O-])c1	5.9	100.8*	4.1	11.0	23.3*	11.3	99.0*
O=C1CCCC2=C1C(c1ccc(Cl)cc1)C1C(=O)c3ccccc3C1=N2 (configuration not stated)	6.7	54.7*	-1.6	-9.3	-4.5	13.3	36.3*
COc1cc2c(cc1OC)C(=O)N1[C@H]3c4cc(C)ccc4OC[C@@H]3[C@H](c3ccccc3)[C@]1(C)C(=O)N2	-3.4	-1.6	2.2	5.3	-1.1	20.3	x
O=C(NC(NC(=S)Nc1ccc(Cl)cc1)C(Cl)(Cl)Cl)c1ccco1 (configuration not stated)	4.5	96.0*	2.9	5.2	13.4*	22.9	83.7*
O=C(N/N=C/c1ccc2nccnc2c1)c1ccccc1O	x	x	-0.1	6.4	x	x	x
CCCc1nc(SCC(=O)N2CCC(Cc3ccccc3)CC2)c2c(=O)n(C)c(=O)n(C)c2n1	-3.0	52.5*	-3.1	-13.8	1.4	-15.7	-6.9
CCN(C[C@H]1N[C@@](Cc2ccccc2)(C(=O)OC)[C@H]2C(=O)N(Cc3ccccc3)C(=O)[C@@H]12)C(=O)Nc1ccc(Cl)cc1	-6.5	63.4*	4.0	11.0	17.2*	1.1	100.5*
Cc1nnc(N2CCC(C(=O)NC3CCC(C)CC3)CC2)c2nn(-c3ccc(Cl)cc3)c(C)c12 (configuration not stated)	5.5	-1.0	x	x	0.2	9.4	x
O=C(c1ccc(Cl)cc1Cl)c1ncc(C(F)(F)F)cc1Cl	3.7	2.8	-4.8	-1.8	2.8	-4.0	x
Cc1ccc2nc(NC(=O)c3ccc(-c4nc5ccccc5s4)s3)sc2c1	0.5	-0.5	-2.2	-2.6	-0.9	0.5	x
Cc1ccc2nc3n(c(=O)c2c1)-c1cc(Cl)ccc1C(=O)NC3Cc1ccccc1 (configuration not stated)	x	x	-3.7	0.9	x	x	x
Cn1nc(OC(=O)Nc2cccc(Cl)c2)cc1C(F)(F)F	4.7	88.2*	2.6	2.8	14.6*	18.2	87.0*
CCN(CC)c1c([N+](=O)[O-])c(=O)n(CC)c2ccccc12	4.2	4.3	-4.9	2.4	-0.2	13.1	x
S=C(Nc1ccc(Oc2ccccc2)cc1)NC1CCCCC1	-6.6	80.1*	-2.9	-6.6	4.8	9.2	95.1*
CN(C)CCCOc1nn(Cc2ccccc2)c2ccccc12	1.4	75.4*	-6.1	-10.0	-0.8	9.3	-3.8
Cc1nn(C(C)(C)C)c(C)c1/C=N/OC(=O)Nc1ccc(Cl)cc1	6.1	79.3*	-0.8	3.3	10.9*	-2.3	89.2*
Cc1ccc(C)c2c1[nH]c1ccc([N+](=O)[O-])cc12	2.1	81.4*	3.0	14.1	35.3*	14.5	82.1*
CCOC(=O)c1c(NC(=O)CSc2nnc(-c3cccnc3)o2)sc(C(C)=O)c1C	-8.2	74.9*	-0.8	-1.8	-0.4	0.3	6.8	MPTP abs DR=i;MPTP counter DR=12.8*
COc1cc(/C=C2/C(=O)N(c3ccc(C)c(C)c3)N=C2C)cc([N+](=O)[O-])c1O	0.6	3.2	-0.9	8.1	1.8	4.0	x
CC(C)C[C@@H](CN1CCCC1CN1C(=S)NC[C@@H]1Cc1ccc(O)cc1)N1C[C@H](Cc2ccccc2)N(CC2CCCCC2)C1=S (some centres not stated)	-7.3	1.2	2.1	-6.7	9.2	-3.4	x
O=[N+]([O-])c1cccc(/C=N\N=C2c3ccccc3-c3ccccc32)c1O	-4.0	103.7*	-2.0	-8.4	14.1*	8.9	6.7
NC(=O)NOCc1cccc(Cl)c1	1.4	3.1	-0.6	-0.2	1.1	0.7	x
Cc1ccccc1N1C(=O)C(Cl)=C(N2CCN(c3ccccc3)CC2)C1=O	3.0	0.2	2.3	-0.2	-1.4	-8.1	x
O=C(Nc1ccc2ccccc2c1)c1cn(-c2ccccc2)nc1-c1cccs1	-4.5	69.6*	-1.2	-1.5	24.7*	-14.6	70.4*
